T cruzi inh – inhibitors of intracellular T. cruzi growth, primary screen, luminescence, NIH3T3 host cells; T. cruzi beta-gal in NIH3T3, 90 h; inhibition, % (test concentration not listed); 300,000 compounds, 1.4% hits;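 active = mean inhibition across valid replicates above about 55%, limit read from the data; inconclusive = mean below that limit but half or more replicates reach it; inactive = mean below it, under half of replicates reach it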;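 note: signal also drops with host cell toxicity which is not excluded here; 0% = plate median of DMSO wells and 100% = zero luminescence signal; higher percent means less beta-gal luminescence so fewer parasites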
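assay system = mouse NIH/3T3 fibroblasts infected with β-gal-expressing T. cruzi Tulahuen C4 | input = 5,000 NIH/3T3 host cells per well | buffer or medium = DMEM plus 2% FBS | timing = 3 h host attachment, then at least 90 h co-culture | measured by = GalScreen luminescence, 60 min | evaluation = luminescence reflecting intracellular parasite burden, expressed as percent inhibition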
CSC inhib – cancer stem cell viability inhibitors, primary screen, luminescence. 300,000 compounds, 1.1% hits. cancer stem cell-like cells viability. inhibition, % at 7.5 µM. AID 2717, 2010; in the data active = inhibition above about 75%; inconclusive = no clear call, values can overlap the other calls; tested in HMLE shEcad cells
Mdm2 MdmX PPI – inhibitors of human Mdm2-MdmX association, primary screen, cell-based, luminescence, split luciferase, SaOS-2, uHTS; Protein Mdm4 (Homo sapiens) + E3 ubiquitin-protein ligase Mdm2 (Homo sapiens), …; SaOS-2 split-luciferase Mdm2/MdmX complementation; inhibition, % at 8 µM; 330,000 compounds, 3% hits; AID 485346, 2010;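 active = inhibition of at least 50% at 8 µM in the primary screen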
Target sequence (O15151 whole entry, looked up): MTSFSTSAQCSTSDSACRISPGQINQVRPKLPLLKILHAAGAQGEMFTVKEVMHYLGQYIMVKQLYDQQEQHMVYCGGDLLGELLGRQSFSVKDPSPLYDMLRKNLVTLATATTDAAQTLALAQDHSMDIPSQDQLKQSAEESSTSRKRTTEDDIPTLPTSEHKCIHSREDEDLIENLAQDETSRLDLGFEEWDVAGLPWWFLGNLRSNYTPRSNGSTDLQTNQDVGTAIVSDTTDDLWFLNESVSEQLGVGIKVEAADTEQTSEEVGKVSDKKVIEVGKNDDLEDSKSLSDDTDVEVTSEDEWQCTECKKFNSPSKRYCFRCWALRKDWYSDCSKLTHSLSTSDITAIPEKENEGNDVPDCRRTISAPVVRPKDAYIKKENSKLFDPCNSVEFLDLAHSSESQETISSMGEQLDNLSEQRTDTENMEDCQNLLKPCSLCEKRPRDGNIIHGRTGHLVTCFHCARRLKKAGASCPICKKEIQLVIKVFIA
Target sequence (Q00987 whole entry, looked up): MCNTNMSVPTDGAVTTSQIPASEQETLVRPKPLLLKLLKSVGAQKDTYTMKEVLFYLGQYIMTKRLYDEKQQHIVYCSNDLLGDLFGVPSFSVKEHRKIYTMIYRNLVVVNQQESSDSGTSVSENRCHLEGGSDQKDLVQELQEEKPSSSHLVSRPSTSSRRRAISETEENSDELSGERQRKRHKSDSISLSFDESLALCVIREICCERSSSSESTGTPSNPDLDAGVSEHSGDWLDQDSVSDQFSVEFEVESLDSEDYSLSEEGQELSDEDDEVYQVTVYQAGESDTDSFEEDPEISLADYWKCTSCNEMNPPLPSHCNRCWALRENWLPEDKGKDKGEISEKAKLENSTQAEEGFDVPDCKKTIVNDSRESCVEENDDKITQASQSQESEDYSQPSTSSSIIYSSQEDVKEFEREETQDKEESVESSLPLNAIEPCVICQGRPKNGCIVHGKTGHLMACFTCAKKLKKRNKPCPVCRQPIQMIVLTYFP
Beta cell apopt – inhibitors of cytokine-induced beta cell apoptosis, primary screen, luminescence | INS-1E cytokine-induced death, ATP luminescence, 48 h; percent of positive-control rescue, neutral wells zero | protection from apoptosis, % (test concentration not listed) | 300,000 compounds, 0.8% hits | AID 435005, 2010;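 active = Every replicate reaches about 75%, or at least half do and their mean reaches it too, limit read from the data; inconclusive = At least half of replicates reach the limit but their mean does not; inactive = Under half of replicates reach the limit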;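 note: 0% = cytokine-treated negative control wells and 100% = positive control rescue; higher means more ATP so stronger rescue from cytokine killing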
NLRP3 yeast inh – NALP3 inflammasome inhibitors in reconstituted yeast, primary screen, luminescence, uHTS; inhibition, % at 10 µM; Yeast reconstituted NLRP3/ASC/caspase-1, beta-gal luminescence, 24 h; 330,000 compounds, 0.39% hits; AID 2825, 2010;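 active = inhibition of 50% or more; inactive = inhibition below 50%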;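 note: plate controls were induced DMSO wells for no effect and uninduced yeast grown without galactose for full effect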
Calb FLC – C. albicans growth inhibition with fluconazole, primary screen, CaCi-2 strain, Alamar Blue fluorescence; C. albicans CaCi-2 + fluconazole, 48 h; 300,000 compounds, 0.57% hits; growth inhibition, % (test concentration not listed);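 active = growth inhibition above about 58% in most replicates, limit read from the data, passing the limit was not always enough; inconclusive = exactly half the replicates above a set limit; inactive = most replicates below a set limit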;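 note: all wells also contain fluconazole at 8 µg/ml as a sub-toxic cotreatment; 0% = median of DMSO wells and 100% = median of geldanamycin control wells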
Mdm2 MdmX conf – Mdm2-MdmX complex disruptors, retested hits, confirmation, luminescence, single concentration. shares compounds with Mdm2 MdmX PPI. Mdm2-MdmX binding, luminescent assay. inhibition, % at 8 µM. 10,000 compounds, 55% hits. AID 489028, 2010; in the data active = inhibition above about 40%
Full FLuc ctr – full-length luciferase signal inhibition, confirmation, counter-screen for Mdm2/MdmX interaction inhibitor project, cell-based, single concentration, SaOS-2 | inhibition, % at 8 µM | AID 504607, 2011 | SaOS-2 full-length luciferase counterscreen, luminescence | 6,200 compounds, 77% hits | shares compounds with Mdm2 MdmX PPI;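 active = mean inhibition at 8 µM reaching about 37%, which flags the compound as non-specific, limit read from the data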;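 note: p53-null SaOS-2 cells with luciferase driven by a doxycycline-inducible promoter; compound on cells about two nights before reading with doxycycline added after day one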
An asterisk follows results filed as active. Rows were chosen to be rich in hits. Some 5.3% of all compounds tested hit in one or more screens of this group.

Screening CC1=C(C(N)=O)C(c2cccs2)NC(=S)N1 (centres undefined) returned T cruzi inh -6.9, CSC inhib -5.3, Mdm2 MdmX PPI -9.9, Beta cell apopt -4.9, NLRP3 yeast inh 6.5 and Calb FLC 29.3.
Screening Cc1cc(NC(=O)C(=O)NCCN2CCN(S(C)(=O)=O)CC2)ccc1Br returned T cruzi inh -4.3, CSC inhib -4.2, Mdm2 MdmX PPI 4.6, Beta cell apopt 13.6, NLRP3 yeast inh 0.0 and Calb FLC -9.3.
`Cc1cc(O)c2c(c1O)C(=O)[C@]13C(=C2O)C(=O)[C@@H]2[C@@H](O)[C@H]1[C@@H]1[C@H](O)[C@H]3C(=O)C3=C(O)c4c(O)cc(C)c(O)c4C(=O)[C@]312` gave Mdm2 MdmX PPI 87.2*, NLRP3 yeast inh 39.0, Mdm2 MdmX conf 84.5* and Full FLuc ctr 22.6.
Screening COc1ccc(NS(=O)(=O)c2ccc3ccccc3c2)c2ncccc12 returned T cruzi inh 57.3*, Mdm2 MdmX PPI 91.7*, Beta cell apopt 39.2, NLRP3 yeast inh 21.8, Calb FLC inconclusive, Mdm2 MdmX conf 88.4* and Full FLuc ctr 37.1*.
Screening Cc1cccn2c(=O)c3cc(C(=O)NCCc4ccccc4)c(=N)n(CCCn4ccnc4)c3nc12 returned T cruzi inh 29.6, CSC inhib 33.1, Mdm2 MdmX PPI 51.0*, Beta cell apopt -4.0, NLRP3 yeast inh 17.1, Calb FLC 3.8 and Mdm2 MdmX conf 18.1.
Cc1ccc(Cl)cc1N1CCN(Cc2nc3c(c(=O)[nH]c(=O)n3C)n2CCc2ccccc2)CC1 was read as T cruzi inh 22.6, CSC inhib 5.1, Mdm2 MdmX PPI 63.6*, Beta cell apopt 28.7, NLRP3 yeast inh -0.7, Calb FLC -14.2 and Mdm2 MdmX conf 13.9.
For CCOC(=O)c1c(C)[nH]c(C(=O)COC(=O)CNC(=O)c2ccc(Br)cc2)c1C the results were T cruzi inh 5.7, CSC inhib -1.2, Mdm2 MdmX PPI 16.1, Beta cell apopt -2.5, NLRP3 yeast inh 5.4 and Calb FLC -0.6.
Screening Cc1cccc2cc(C#N)c(N3CCN(C)CC3)nc12 returned T cruzi inh 27.3, CSC inhib -11.8, Mdm2 MdmX PPI 53.7*, Beta cell apopt 2.5, NLRP3 yeast inh 11.3, Calb FLC -13.4 and Mdm2 MdmX conf 6.9.
For Cc1cc(C)cc(NC(=O)Cn2nnc(C(=O)NCc3ccco3)c2N)c1 the results were T cruzi inh 2.4, CSC inhib 2.2, Mdm2 MdmX PPI 18.3, Beta cell apopt -8.9, NLRP3 yeast inh 4.5 and Calb FLC -12.2.
For COCCN(Cc1cc2cc(C)ccc2n2nnnc12)C(=S)Nc1ccccc1C the results were T cruzi inh 9.0, CSC inhib -7.8, Mdm2 MdmX PPI 50.5*, Beta cell apopt -2.3, NLRP3 yeast inh 22.7, Calb FLC 4.4 and Mdm2 MdmX conf -0.5.
For CCc1ccc(-c2cc(C)no2)cc1S(=O)(=O)N1CC(=O)Nc2ccccc21 the results were T cruzi inh -0.9, CSC inhib 24.5, Mdm2 MdmX PPI 23.9, Beta cell apopt -1.6, NLRP3 yeast inh 10.2 and Calb FLC -6.0.
COc1ccc(N2CCc3c(C)nc4c(OC)cccc4c32)cc1 was read as T cruzi inh 20.4, CSC inhib 54.8, Mdm2 MdmX PPI 57.8*, Beta cell apopt 48.8, NLRP3 yeast inh 9.0, Calb FLC -21.2, Mdm2 MdmX conf 56.5* and Full FLuc ctr 55.1*.
`Cc1onc(-c2ccccc2)c1-c1ccc(S(N)(=O)=O)cc1` gave T cruzi inh 11.1, CSC inhib -2.7, Mdm2 MdmX PPI -2.3, Beta cell apopt -3.2, NLRP3 yeast inh 7.4 and Calb FLC 10.1.
CC1(C)Cc2c(sc(NC(=O)c3ccc(S(=O)(=O)N4CCCCCC4)cc3)c2C(N)=O)C(C)(C)N1 was read as T cruzi inh 28.3, Mdm2 MdmX PPI 84.7*, NLRP3 yeast inh 17.1, Calb FLC -11.3 and Mdm2 MdmX conf 17.2.
Screening COC(=O)[C@@]1(Cc2ccccc2)[C@H]2C(=O)N(Cc3ccccc3)C(=O)[C@H]2[C@H]2CN=C(SCc3ccc(Cl)cc3)N21 returned Mdm2 MdmX PPI 99.1*, Mdm2 MdmX conf 99.4* and Full FLuc ctr 52.8*.
For Cc1cccc(CSc2nnc([C@@H]3CCCN3)o2)c1 the results were T cruzi inh -0.8, CSC inhib -9.6, Mdm2 MdmX PPI 22.0, Beta cell apopt 2.3, NLRP3 yeast inh 16.2 and Calb FLC -13.1.
`O=C(NC(=S)Nc1cccc(Cl)c1N1CCCCC1)c1ccc2c(c1)OCCO2` gave T cruzi inh 35.1, CSC inhib 82.1*, Mdm2 MdmX PPI 61.4*, Beta cell apopt 15.8, NLRP3 yeast inh 20.8, Calb FLC 12.2, Mdm2 MdmX conf 63.0* and Full FLuc ctr 56.7*.
For Cc1nc(N)nc(N)c1CCCc1ccc(Cl)c(Cl)c1 the results were T cruzi inh 62.1*, CSC inhib 66.3, Mdm2 MdmX PPI 68.0*, Beta cell apopt 5.1, NLRP3 yeast inh 1.4, Calb FLC 10.5, Mdm2 MdmX conf 56.9* and Full FLuc ctr 49.6*.
CC(C)(C)Nc1nc(Nc2ccc([N+](=O)[O-])cc2)nc(NC(C)(C)C)n1 was read as T cruzi inh 16.6, CSC inhib 17.4, Mdm2 MdmX PPI 28.6, NLRP3 yeast inh 0.1 and Calb FLC 3.5.
`Cc1c(C(=O)Nc2ccc(Cl)cc2)c2ccccn2c1C(=O)c1ccccc1` gave T cruzi inh 11.1, Mdm2 MdmX PPI 59.0*, Beta cell apopt 7.4, NLRP3 yeast inh 3.0, Calb FLC 40.7 and Mdm2 MdmX conf -0.2.
Screening O=C(NCC1CCN(Cc2cccc(Cl)c2)CC1)Nc1ccc(Cl)cc1 returned T cruzi inh 50.1, CSC inhib 9.5, Mdm2 MdmX PPI 20.0, Beta cell apopt 8.7, NLRP3 yeast inh 7.5 and Calb FLC -4.2.

High-throughput results deposited in PubChem by several laboratories.
